Measurements taken from ChEMBL document CHEMBL3745658, “An Orally Bioavailable, Indole-3-glyoxylamide Based Series of Tubulin Polymerization Inhibitors Showing Tumor Growth Inhibition in a Mouse Xenograft Model of Head and Neck Cancer” (J Med Chem, 2015).
In brackets after ≈: the same amount, converted by molar mass. Activity calls are given as the source filed them. No cut-off for these calls is given here.

Columns and labels:
SH-SY5Y = experiment: Cytotoxicity against human SH-SY5Y cells assessed as reduction in cell viability after 72 hrs by MTT assay; format: functional, cell-based
Method in brief: (§1)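 Cells plated at an appropriate density and left 24 h to attach, then dosed in triplicate with compound diluted from 10 mM DMSO stocks into full growth medium (added at 2× final concentration). After 72 h, cells PBS-washed and given MTT (0.5 mg/mL in PBS) for 45−60 min. Formazan dissolved in 0.1 M HCl/2-propanol, A570 read (650 nm reference). Viability normalised to DMSO control; LC50 by nonlinear regression.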

SK-MEL-28 = experiment: Cytotoxicity against human SK-MEL-28 cells assessed as reduction in cell viability after 72 hrs by MTT assay; format: functional, cell-based; method in brief: as §1
Tubulin [1] = biological target: T1, Tubulin (Sus scrofa, UniProt P02554+P02550); experiment: Displacement of [3H]-colchicine from biotinylated porcine tubulin after 2 hrs by competitive binding assay; format: protein assay
Method in brief: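 Biotinylated porcine tubulin (750 ng/well) with 0.1 μM [3H]-colchicine and test compound in G-PEM with 1 mM GTP, 3% DMSO, duplicate wells, 2 h at 37 °C. Streptavidin SPA beads then added for 45 min at 37 °C. Nonspecific binding taken with 1000-fold unlabeled excess. IC50 from seven-point semilog curves, four-parameter fit.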

[2] = Efflux ratio of apparent permeability from basolateral to apical side over apical to basolateral side in human Caco2 cells; details: Caco-2
FaDu [3] = experiment: Cytotoxicity against human FADU multicellular tumor spheroid assessed as effect on normal spheroid growth at 1 uM incubated for 2 to 3 days by light microscop; format: cell-based
Method in brief: (§2)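 FaDu monoculture spheroids were dosed once and imaged at 0, 2, 4 and 7 days after dosing. Fragmentation and growth were judged against untreated spheroids.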

FaDu [4] = experiment: Cytotoxicity against human FADU cells assessed as reduction in cell viability after 72 hrs by MTT assay; format: functional; details: read-out: LC50 (the source's name)
FaDu [5] = experiment: Cytotoxicity against human FADU multicellular tumor spheroid assessed as dispersion of cells from the spheroid at 1 uM incubated for 2 to 7 days by light microscopy; format: functional, cell-based; method in brief: as §2
SCC-4 = experiment: Cytotoxicity against human SCC4 cells assessed as reduction in cell viability after 72 hrs by MTT assay; format: functional, cell-based; method in brief: as §1
FaDu [6] = experiment: Antitumor activity against human FADU cells xenografted in CD-1 mouse assessed as inhibition of tumor growth at 10 mg/kg, po qd for 10 days measured at 3 to 9 days; format: functional, organism-based
Method in brief: (§3)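 FaDu xenografts established in mice before dosing; compound given by oral gavage once daily for 10 days. Tumor volume was followed over time and compared with a vehicle control group, with significance assessed at days 3, 6, 9, 13 and 15. Body weight and survival were also recorded.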

Tubulin [7] = biological target: T1, Tubulin; experiment: Inhibition of porcine brain tubulin polymerization assessed as reduction in GTP-induced microtubule assembly after 60 mins by OD340 method
MES-SA = experiment: Cytotoxicity against human MES-SA cells assessed as reduction in cell viability after 72 hrs by MTT assay; format: functional, cell-based; method in brief: as §1
[8] = Solubility in 2% DMSO containing 50 mM potassium phosphate buffer solution pH 7.4 at 10 uM by dynamic light scattering method; details: pH 7.4, 10 µM
Tubulin (Sus scrofa) [9] = biological target: T2, Tubulin (Sus scrofa) (UniProt P02554+P02550); experiment: Displacement of [3H]-vinblastine from biotinylated porcine tubulin after 15 mins by competitive binding assay; format: protein assay
Method in brief: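 Biotinylated porcine tubulin, 0.2 μM [3H]-vinblastine, SPA beads and test compound combined together in G-PEM with 1 mM GTP, 3% DMSO, duplicate wells, 15 min at rt before counting. Nonspecific binding taken with 1000-fold unlabeled excess. IC50 from seven-point semilog curves, four-parameter fit.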

FaDu [10] = experiment: Cell cycle arrest in human FADU cells assessed as accumulation at G2/M phase after 24 hrs by propidium iodide staining-based flow cytometry; format: functional
Method in brief: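 FaDu cells seeded at 10^5/well, attached overnight, then exposed to compound in full growth medium at 37 °C for 24 h. Cells were trypsinized, fixed in ice-cold 70% ethanol, treated with RNase A (100 μg/mL), stained overnight in the dark with propidium iodide (50 μg/mL), and analysed by flow cytometry with at least 10000 events per sample.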

[11] = Apparent permeability from apical to basolateral side in human Caco2 cells at 10 uM at pH 7.4 after 60 mins by mass spectrometry; details: Caco-2, pH 7.4
Tubulin (Sus scrofa) [12] = biological target: T2, Tubulin (Sus scrofa); experiment: Displacement of [3H]-paclitaxel from biotinylated porcine tubulin after 25 mins by competitive binding assay; format: protein assay
Method in brief: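 Biotinylated porcine tubulin precoupled to SPA beads for 30 min at 4 °C, then 0.05 μM [3H]-paclitaxel and test compound added in G-PEM with 1 mM GTP, 3% DMSO, duplicate wells, 25 min at rt. Nonspecific binding taken with 1000-fold unlabeled excess. IC50 from seven-point semilog curves, four-parameter fit.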

FaDu [13] = experiment: Antitumor activity against human FADU cells xenografted in CD-1 mouse assessed as inhibition of tumor growth at 10 mg/kg, po qd for 10 days measured at 13 and 15 days; format: functional, organism-based; method in brief: as §3
FaDu [14] = experiment: Selectivity index, ratio of EC50 for cell cycle arrest in human FADU cells to LC50 for cytotoxicity against human FADU cells; format: functional
Method in brief: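 G2/M arrest EC50 came from a 24 h dose–response of propidium iodide flow cytometry in FaDu cells. It was compared with the LC50 from a 72 h MTT assay in FaDu cells (triplicate wells, A570, viability relative to DMSO, nonlinear regression).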

[15] = Solubility in 2% DMSO containing 50 mM potassium phosphate buffer solution at pH 7.4 by dynamic light scattering method; details: 50 mM potassium phosphate buffer with 2% DMSO
[16] = Metabolic stability in CD-1 mouse liver microsomes assessed as half life at 1 uM preincubated for 5 mins before addition of NADPH by LC-MS/MS method; format: ADME
FaDu [17] = experiment: Induction of microtubule disruption in human FADU cells assessed as multipolarization of spindle at 30 nM after 24 hrs by immunofluorescence staining method; format: functional, cell-based
Method in brief: (§4)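 FaDu cells grown on coverslips (15000/well) for 24 h, then exposed to compound for 24 h. Unassembled tubulin was extracted with PHEM/0.5% Triton X-100/10 μM paclitaxel for 3 min. Cells were fixed in PHEM with 8% paraformaldehyde and 0.3% glutaraldehyde on ice, blocked, then stained with FITC anti-α-tubulin (DM1A) and DAPI. Confocal z-stacks were taken at 100×.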

FaDu [18] = experiment: Induction of microtubule disruption in human FADU cells at 150 nM after 24 hrs by immunofluorescence staining method; format: functional, cell-based; method in brief: as §4
FaDu [19] = experiment: Cytotoxicity against human FADU multicellular tumor spheroid assessed as induction of spheroid disruption incubated for 7 days by light microscopy; format: functional, cell-based; details: for EC50: 168 h
Method in brief: (§5)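 Monocultured FaDu spheroids dosed over a concentration range and imaged at 0, 2, 4 and 7 days post-dosing. Volume followed over time, fragmentation scored at the 7-day end point, and EC50 for disruption derived from 7-day dose–response plots. Two independent experiments, mean ± SEM.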

MES-SA/Dx5 = experiment: Cytotoxicity against multidrug resistant human MES-SA/Dx5 cells assessed as reduction in cell viability after 72 hrs by MTT assay; format: functional, cell-based; method in brief: as §1
[20] = Solubility in 2% DMSO containing 50 mM potassium phosphate buffer solution pH 7.4 at 1 uM by dynamic light scattering method; format: physicochemical; details: pH 7.4, 1 µM
[21] = Aqueous solubility of the compound by UV-HPLC
FaDu [22] = experiment: Antitumor activity against human FADU cells xenografted in CD-1 mouse assessed as tumor volume recovery at 10 mg/kg, po qd for 10 days measured between 6 and 9 days; format: functional, organism-based
Method in brief: (§6)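 FaDu xenografts established in mice, then test agent given by oral gavage once daily for 10 days; tumor volume followed against an untreated control group, with significance assessed at days 3, 6, 9, 13 and 15.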

[23] = Apparent permeability from apical to basolateral side in human Caco2 cells assessed as drug recovery at 10 uM at pH 7.4 after 60 mins by mass spectrometry; format: ADME, cell-based; details: Caco-2, pH 7.4, read-out: Drug recovery
FaDu [24] = experiment: Antitumor activity against human FADU cells xenografted in CD-1 mouse assessed as inhibition of tumor growth at 10 to 20 mg/kg, po qd for 10 days measured at 3 to 9 days; format: functional, organism-based; method in brief: as §6
FaDu [25] = experiment: Induction of microtubule disruption in human FADU cells assessed as multipolarization of spindle at 50 nM after 24 hrs by immunofluorescence staining method; format: functional, cell-based
FaDu [26] = experiment: Cytotoxicity against human FADU multicellular tumor spheroid assessed as reduction of spheroid volume by light microscopy; format: functional, cell-based; method in brief: as §5
FaDu [27] = experiment: Ratio of EC50 for human FADU multicellular tumor spheroid to LC50 for human FADU cells; format: functional
Method in brief: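 FaDu spheroids were dosed over a range of concentrations, and spheroid volume was measured at the 7-day endpoint. EC50 for disruption came from dose–response plots, combining two independent experiments. This was compared with the 72 h monolayer MTT LC50 (triplicate wells, nonlinear regression, viability relative to DMSO).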

FaDu [28] = experiment: Induction of microtubule disruption in human FADU cells at 250 nM after 24 hrs by immunofluorescence staining method; format: functional, cell-based

Structure (SMILES) | Activity (SH-SY5Y) | Activity (SK-MEL-28) | IC50 (Tubulin [1]) [nM] | efflux ratio [2] | Activity (FaDu [3]) | CC50 (FaDu [4]) [nM] | Activity (FaDu [5]) | Activity (SCC-4) | IC50 (Tubulin [7]) [nM] | Activity (MES-SA) | solubility [8] | Activity (Tubulin (Sus scrofa) [9]) | Activity (FaDu [10]) | EC50 (FaDu [10]) [nM] | Papp A→B at 1 h, 10 µM [11] [×10⁻⁶ cm/s] | Activity (Tubulin (Sus scrofa) [12]) | Ratio (FaDu [14]) | solubility kinetic [15] [µM] | half-life at 1 µM [16] [min] | Activity (MES-SA/Dx5) | other results
COc1ccc(NC(=O)C(=O)c2cn(CC3CCCO3)c3ccccc23)cn1 (configuration not stated) | Active | Active | 420 | 0.7 | Non-toxic | 31 | Active | Active | 8300 | Active | soluble | Active | Dose-dependent effect | 160 | 35 | inactive | 5 | 10 (≈ 3.79 µg/mL) | 34 | Active | TGI (FaDu [6]): Active; Activity (FaDu [13]): Active; Activity (FaDu [17]): Active; Activity (FaDu [18]): Active; EC50 (FaDu [19]): 77 nM
O=C(Nc1ccncc1)C(=O)c1cn(Cc2ccc(Cl)cc2)c2ccccc12 [INDIBULIN] | Active | Active |  |  |  | 32 |  | Active |  | Active | Insoluble |  |  |  |  |  |  |  |  | Active | solubility [20]: Insoluble; solubility [21]: ≤ 1 µM
COCCn1cc(C(=O)C(=O)Nc2ccc(OC(C)C)nc2)c2ccccc21 | Active | Active | 500 | 0.9 | Non-toxic | 55 | Active | Active | 6600 | Active | soluble | Active | Dose-dependent effect | 90 | 15.2 | inactive | 2 | 10 (≈ 3.81 µg/mL) | 99 | Active | TGI (FaDu [22]): inactive; recovery at 1 h, 10 µM [23]: < 50%; TGI (FaDu [24]): Active; Activity (FaDu [25]): Active; Activity (FaDu [26]): Dose-dependent effect; Ratio (FaDu [27]): 2; Activity (FaDu [28]): Active; Activity (FaDu [19]): Dose-dependent effect; EC50 (FaDu [19]): 113 nM
COc1ncc(NC(=O)C(=O)c2cn(C(C)C)c3ccccc23)cn1 |  |  |  | 1 |  | 171 |  |  |  |  |  |  |  |  | 39.8 |  |  |  | 5 |  | 
